Source: paper PMC9279630 (Acta Pharmaceutica Sinica. B, 2021)

Format: in vivo
Conditions: mouse
Outline: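 Mice dosed i.p.; horizontal brain sections taken at time points over 24 h, treated by laser-assisted chemical transfer with CHCA as matrix, and imaged by MALDI MSI for the test compound and its metabolite. Relative intensities in brain regions and lateral ventricles cross-checked by LC‒MS/MS. Three biological and technical replicates; mean ± SD from three animals.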

Tmax (male, ICR, brain, ip, 20 mg/kg): ~15 min
Compound: Cc1nc2n(c(=O)c1CCN1CCC(c3noc4cc(F)ccc34)CC1)CCCC2 [RISP, risperidone]
brain regional distribution after 2 h (after 2 h, i.p. RISP 20 mg/kg): a small amount of parent drug was only observed in the lateral ventricles
brain regional distribution (after i.p. administration of RISP 20 mg/kg, around peak): mainly observed in the frontal cortex, striatum, and hippocampus regions
